Key:
[1] = target: T1, Protein mono-ADP-ribosyltransferase PARP10 (Homo sapiens) (UniProt Q53GL7); assay: Inhibition of human recombinant PARP10 at 10 uM incubated for 1 hr using NAD+, biotinylated NAD+ and activated DNA by luminescence based assay
T1 sequence (whole entry): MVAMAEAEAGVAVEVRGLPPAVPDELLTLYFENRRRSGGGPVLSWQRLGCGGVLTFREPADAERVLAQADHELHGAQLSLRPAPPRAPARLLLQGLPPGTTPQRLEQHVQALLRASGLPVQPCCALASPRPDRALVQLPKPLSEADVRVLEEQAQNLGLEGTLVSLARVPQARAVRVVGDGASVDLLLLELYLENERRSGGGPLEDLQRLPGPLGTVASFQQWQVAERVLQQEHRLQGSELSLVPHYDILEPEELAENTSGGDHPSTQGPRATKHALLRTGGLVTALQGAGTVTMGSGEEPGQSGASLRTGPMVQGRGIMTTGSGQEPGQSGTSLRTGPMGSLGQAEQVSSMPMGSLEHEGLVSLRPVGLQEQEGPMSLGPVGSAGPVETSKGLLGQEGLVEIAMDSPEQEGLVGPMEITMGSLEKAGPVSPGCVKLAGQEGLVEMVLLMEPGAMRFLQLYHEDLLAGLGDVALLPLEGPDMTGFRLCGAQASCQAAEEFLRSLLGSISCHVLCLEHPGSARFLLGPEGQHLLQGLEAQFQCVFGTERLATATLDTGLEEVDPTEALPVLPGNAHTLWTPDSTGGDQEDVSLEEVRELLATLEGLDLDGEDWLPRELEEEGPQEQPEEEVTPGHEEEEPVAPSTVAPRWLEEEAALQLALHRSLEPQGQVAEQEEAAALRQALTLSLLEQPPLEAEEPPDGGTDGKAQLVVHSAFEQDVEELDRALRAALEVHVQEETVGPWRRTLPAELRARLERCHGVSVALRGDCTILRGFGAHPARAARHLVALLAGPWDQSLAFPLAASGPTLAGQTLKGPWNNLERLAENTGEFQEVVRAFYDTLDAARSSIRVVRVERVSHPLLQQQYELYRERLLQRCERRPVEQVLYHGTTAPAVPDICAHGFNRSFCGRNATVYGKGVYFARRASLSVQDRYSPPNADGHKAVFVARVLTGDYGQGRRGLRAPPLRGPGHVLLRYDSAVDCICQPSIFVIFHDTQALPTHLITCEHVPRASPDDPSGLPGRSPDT
Outline: (§1)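 Recombinant PARP enzyme reactions were run in duplicate for 1 h at rt on histone-coated plates in Tris·HCl pH 8.0 buffer with NAD+, biotinylated NAD+ and activated DNA. Detection used streptavidin-HRP for 30 min at rt, then a chemiluminescent developer. % inhibition = 100 − % activity, scaled between the no-compound (100%) and no-enzyme (0%) signals.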

[2] = target: T2, Protein mono-ADP-ribosyltransferase TIPARP (Homo sapiens) (UniProt Q7Z3E1); assay: Inhibition of human recombinant PARP7 at 10 uM incubated for 1 hr using NAD+, biotinylated NAD+ and activated DNA by luminescence based assay; outline: as §1
T2 sequence (whole entry): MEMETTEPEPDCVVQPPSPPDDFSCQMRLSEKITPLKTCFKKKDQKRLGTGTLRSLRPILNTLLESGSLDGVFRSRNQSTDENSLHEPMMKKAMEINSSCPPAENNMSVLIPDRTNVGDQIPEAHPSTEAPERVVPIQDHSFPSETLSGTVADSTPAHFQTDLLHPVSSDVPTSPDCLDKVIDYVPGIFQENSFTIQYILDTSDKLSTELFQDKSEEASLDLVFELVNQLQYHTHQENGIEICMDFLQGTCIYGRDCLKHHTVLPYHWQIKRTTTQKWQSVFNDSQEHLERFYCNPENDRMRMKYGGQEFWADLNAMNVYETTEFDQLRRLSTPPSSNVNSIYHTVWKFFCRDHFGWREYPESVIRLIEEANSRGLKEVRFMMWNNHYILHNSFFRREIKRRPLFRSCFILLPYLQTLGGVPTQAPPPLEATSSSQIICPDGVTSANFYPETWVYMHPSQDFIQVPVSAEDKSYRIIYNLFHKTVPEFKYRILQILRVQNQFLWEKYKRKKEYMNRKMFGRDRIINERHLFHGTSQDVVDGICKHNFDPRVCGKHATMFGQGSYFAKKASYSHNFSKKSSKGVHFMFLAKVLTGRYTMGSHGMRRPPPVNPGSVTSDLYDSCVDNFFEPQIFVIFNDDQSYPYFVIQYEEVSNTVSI

CC(C)(C)c1ccc(-c2nc3c(sc4ccccc43)c(=O)[nH]2)cc1
inhibition [1]: 3% | inhibition [2]: 7%
